In ChEMBL document CHEMBL4052595, “Application of Residual Dipolar Couplings and Selective Quantitative NOE to Establish the Structures of Tetranortriterpenoids from Xylocarpus rumphii” (J Nat Prod, 2017):
Activity calls are given as the source filed them.

How the values were obtained:
Assay type in all cases: functional, cell-based
[1] = system: BT-549; assay: Growth inhibition of human BT549 cells at 10^-5 M incubated for 48 hrs by sulforhodamine B assay
Summary of the method: (§1)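 Run in the NCI59 one-dose cell-line screen, with each compound tested at a single concentration of 1 × 10−5 M.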

[2] = system: T47D; assay: Growth inhibition of human T47D cells at 10^-5 M incubated for 48 hrs by sulforhodamine B assay
Summary of the method: (§2)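 Tested at a single concentration of 1 × 10−5 M as part of the NCI59 cell-line one-dose screen.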

[3] = system: Hs-578T; assay: Growth inhibition of human Hs 578T cells at 10^-5 M incubated for 48 hrs by sulforhodamine B assay; summary of the method: as §1
[4] = system: MCF7; assay: Growth inhibition of human MCF7 cells at 10^-5 M incubated for 48 hrs by sulforhodamine B assay; summary of the method: as §1
[5] = system: MDA-MB-231; assay: Growth inhibition of human MDA-MB-231 cells at 10^-5 M incubated for 48 hrs by sulforhodamine B assay; summary of the method: as §1
[6] = system: DU-145; assay: Growth inhibition of human DU145 cells at 10^-5 M incubated for 48 hrs by sulforhodamine B assay; summary of the method: as §1
[7] = system: UO-31; assay: Growth inhibition of human UO31 cells at 10^-5 M incubated for 48 hrs by sulforhodamine B assay; summary of the method: as §2
[8] = system: PC-3; assay: Growth inhibition of human PC3 cells at 10^-5 M incubated for 48 hrs by sulforhodamine B assay; summary of the method: as §1
[9] = system: SN12C; assay: Growth inhibition of human SN12C cells at 10^-5 M incubated for 48 hrs by sulforhodamine B assay; summary of the method: as §1
[10] = system: TK-10; assay: Growth inhibition of human TK10 cells at 10^-5 M incubated for 48 hrs by sulforhodamine B assay; summary of the method: as §2
[11] = system: RXF 393; assay: Growth inhibition of human RXF393 cells at 10^-5 M incubated for 48 hrs by sulforhodamine B assay; summary of the method: as §1
[12] = system: ACHN; assay: Growth inhibition of human ACHN cells at 10^-5 M incubated for 48 hrs by sulforhodamine B assay; summary of the method: as §1
[13] = system: CAKI-1; assay: Growth inhibition of human Caki1 cells at 10^-5 M incubated for 48 hrs by sulforhodamine B assay; summary of the method: as §1
[14] = system: A498; assay: Growth inhibition of human A498 cells at 10^-5 M incubated for 48 hrs by sulforhodamine B assay; summary of the method: as §1
[15] = system: 786-0; assay: Growth inhibition of human 786-0 cells at 10^-5 M incubated for 48 hrs by sulforhodamine B assay; summary of the method: as §1
[16] = system: NCI/ADR-RES; assay: Growth inhibition of human NCI/ADR-RES cells at 10^-5 M incubated for 48 hrs by sulforhodamine B assay; summary of the method: as §1
[17] = system: SK-OV-3; assay: Growth inhibition of human SKOV3 cells at 10^-5 M incubated for 48 hrs by sulforhodamine B assay; summary of the method: as §1
[18] = system: OVCAR-8; assay: Growth inhibition of human OVCAR8 cells at 10^-5 M incubated for 48 hrs by sulforhodamine B assay; summary of the method: as §1
[19] = system: OVCAR-4; assay: Growth inhibition of human OVCAR4 cells at 10^-5 M incubated for 48 hrs by sulforhodamine B assay; summary of the method: as §1
[20] = system: OVCAR-5; assay: Growth inhibition of human OVCAR5 cells at 10^-5 M incubated for 48 hrs by sulforhodamine B assay; summary of the method: as §1
[21] = system: IGROV-1; assay: Growth inhibition of human IGROV1 cells at 10^-5 M incubated for 48 hrs by sulforhodamine B assay; summary of the method: as §1
[22] = system: OVCAR-3; assay: Growth inhibition of human OVCAR3 cells at 10^-5 M incubated for 48 hrs by sulforhodamine B assay; summary of the method: as §1
[23] = system: UACC-62; assay: Growth inhibition of human UACC62 cells at 10^-5 M incubated for 48 hrs by sulforhodamine B assay; summary of the method: as §2
[24] = system: SK-MEL-5; assay: Growth inhibition of human SK-MEL-5 cells at 10^-5 M incubated for 48 hrs by sulforhodamine B assay; summary of the method: as §1
[25] = system: UACC-257; assay: Growth inhibition of human UACC257 cells at 10^-5 M incubated for 48 hrs by sulforhodamine B assay; summary of the method: as §2
[26] = system: SK-MEL-28; assay: Growth inhibition of human SK-MEL-28 cells at 10^-5 M incubated for 48 hrs by sulforhodamine B assay; summary of the method: as §1
[27] = system: MDA-MB-435; assay: Growth inhibition of human MDA-MB-435 cells at 10^-5 M incubated for 48 hrs by sulforhodamine B assay; summary of the method: as §1
[28] = system: SK-MEL-2; assay: Growth inhibition of human SK-MEL-2 cells at 10^-5 M incubated for 48 hrs by sulforhodamine B assay; summary of the method: as §1
[29] = system: M14; assay: Growth inhibition of human M14 cells at 10^-5 M incubated for 48 hrs by sulforhodamine B assay; summary of the method: as §1
[30] = system: U-251; assay: Growth inhibition of human U251 cells at 10^-5 M incubated for 48 hrs by sulforhodamine B assay; summary of the method: as §2
[31] = system: LOX IMVI; assay: Growth inhibition of human LOXIMVI cells at 10^-5 M incubated for 48 hrs by sulforhodamine B assay; summary of the method: as §1
[32] = system: SNB-19; assay: Growth inhibition of human SNB19 cells at 10^-5 M incubated for 48 hrs by sulforhodamine B assay; summary of the method: as §1
[33] = system: SNB-75; assay: Growth inhibition of human SNB75 cells at 10^-5 M incubated for 48 hrs by sulforhodamine B assay; summary of the method: as §1
[34] = system: SF-539; assay: Growth inhibition of human SF539 cells at 10^-5 M incubated for 48 hrs by sulforhodamine B assay; summary of the method: as §1
[35] = system: SF-268; assay: Growth inhibition of human SF268 cells at 10^-5 M incubated for 48 hrs by sulforhodamine B assay; summary of the method: as §1
[36] = system: SF-295; assay: Growth inhibition of human SF295 cells at 10^-5 M incubated for 48 hrs by sulforhodamine B assay; summary of the method: as §1
[37] = system: SW-620; assay: Growth inhibition of human SW620 cells at 10^-5 M incubated for 48 hrs by sulforhodamine B assay; summary of the method: as §2
[38] = system: HT-29; assay: Growth inhibition of human HT-29 cells at 10^-5 M incubated for 48 hrs by sulforhodamine B assay; summary of the method: as §1
[39] = system: KM12; assay: Growth inhibition of human KM12 cells at 10^-5 M incubated for 48 hrs by sulforhodamine B assay; summary of the method: as §1
[40] = system: HCT-116; assay: Growth inhibition of human HCT116 cells at 10^-5 M incubated for 48 hrs by sulforhodamine B assay; summary of the method: as §1
[41] = system: HCT-15; assay: Growth inhibition of human HCT15 cells at 10^-5 M incubated for 48 hrs by sulforhodamine B assay; summary of the method: as §1
[42] = system: HCC 2998; assay: Growth inhibition of human HCC2998 cells at 10^-5 M incubated for 48 hrs by sulforhodamine B assay; summary of the method: as §1
[43] = system: NCI-H522; assay: Growth inhibition of human NCI-H522 cells at 10^-5 M incubated for 48 hrs by sulforhodamine B assay; summary of the method: as §1
[44] = system: COLO 205; assay: Growth inhibition of human COLO205 cells at 10^-5 M incubated for 48 hrs by sulforhodamine B assay; summary of the method: as §1
[45] = system: NCI-H460; assay: Growth inhibition of human NCI-H460 cells at 10^-5 M incubated for 48 hrs by sulforhodamine B assay; summary of the method: as §1
[46] = system: NCI-H23; assay: Growth inhibition of human NCI-H23 cells at 10^-5 M incubated for 48 hrs by sulforhodamine B assay; summary of the method: as §1
[47] = system: NCI-H322M; assay: Growth inhibition of human NCI-H322M cells at 10^-5 M incubated for 48 hrs by sulforhodamine B assay; summary of the method: as §1
[48] = system: NCI-H226; assay: Growth inhibition of human NCI-H226 cells at 10^-5 M incubated for 48 hrs by sulforhodamine B assay; summary of the method: as §1
[49] = system: HOP-62; assay: Growth inhibition of human HOP62 cells at 10^-5 M incubated for 48 hrs by sulforhodamine B assay; summary of the method: as §1
[50] = system: HOP-92; assay: Growth inhibition of human HOP92 cells at 10^-5 M incubated for 48 hrs by sulforhodamine B assay; summary of the method: as §1
[51] = system: A549; assay: Growth inhibition of human A549/ATCC cells at 10^-5 M incubated for 48 hrs by sulforhodamine B assay; summary of the method: as §1
[52] = system: EKVX; assay: Growth inhibition of human EKVX cells at 10^-5 M incubated for 48 hrs by sulforhodamine B assay; summary of the method: as §1
[53] = system: SR; assay: Growth inhibition of human SR cells at 10^-5 M incubated for 48 hrs by sulforhodamine B assay; summary of the method: as §1
[54] = system: MOLT-4; assay: Growth inhibition of human MOLT4 cells at 10^-5 M incubated for 48 hrs by sulforhodamine B assay; summary of the method: as §1
[55] = system: RPMI-8226; assay: Growth inhibition of human RPMI8226 cells at 10^-5 M incubated for 48 hrs by sulforhodamine B assay; summary of the method: as §1
[56] = system: K562; assay: Growth inhibition of human K562 cells at 10^-5 M incubated for 48 hrs by sulforhodamine B assay; summary of the method: as §1
[57] = system: CCRF-CEM; assay: Growth inhibition of human CCRF-CEM cells at 10^-5 M incubated for 48 hrs by sulforhodamine B assay; summary of the method: as §1
[58] = system: HL-60(TB); assay: Growth inhibition of human HL-60(TB) cells at 10^-5 M incubated for 48 hrs by sulforhodamine B assay
Summary of the method: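 Run in the NCI59 cell-line one-dose screen, with each compound tested at a single concentration of 1 × 10−5 M.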

Measured: growth inhibition (GI)

CC[C@H](C)C(=O)O[C@@H]1[C@H]2C(=O)[C@](C)([C@H]3CC[C@@]4(C)[C@H](c5ccoc5)OC(=O)C[C@]45O[C@]35[C@@H]2OC(=O)C(C)C)[C@@H](CC(=O)OC)C1(C)C
inactive: [1] | [2] | [3] | [4] | [5] | [6] | [7] | [8] | [9] | [10] | [11] | [12] | [13] | [14] | [15] | [16] | [17] | [18] | [19] | [20] | [21] | [22] | [23] | [24] | [25] | [26] | [27] | [28] | [29] | [30] | [31] | [32] | [33] | [34] | [35] | [36] | [37] | [38] | [39] | [40] | [41] | [42] | [43] | [44] | [45] | [46] | [47] | [48] | [49] | [50] | [51] | [52] | [53] | [54] | [55] | [56] | [57] | [58]
